Among the data in ChEMBL document CHEMBL4513216, “Probing the Open Global Health Chemical Diversity Library for Multistage-Active Starting Points for Next-Generation Antimalarials” (ACS Infect Dis, 2020) are cytotoxicity values, retold here.

This series is described as follows: Toxicity liver stage against HepG2, at 10uM. The format is cell-based. Also noted: test concentration 10 uM, cell line HepG2-A16-CD81EGFP. Conditions: human, HepG2-A16-CD81EGFP cells; read-out: INHIBITION
An outline of the steps:
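Uninfected HepG2-A16-CD81EGFP cells, 3 × 10^3 per well, 1536-well, plated on prespotted compound at 10 μM final, parasite-free screening media added to match infected plates; puromycin 10 μM positive, DMSO 0.5% negative; run in parallel with 48 h PbLuc assay at 37 °C, 5% CO2; viability by CellTiter-Glo luminescence, normalized to controls.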

As for `O=C(NC1CC1)N1CC[C@H](OCC2CC2)[C@@H]1Cc1cccnc1`, the cytotoxicity at 10 µM is 1.36%.
For the compound `CNC(=O)Cn1ccc2ccc(NC(=O)C(C)C)cc21`, the cytotoxicity at 10 µM stood at 0.153%.
Then `CC(=O)N1CCN([C@@H]2CCC[C@@H](NC(=O)c3cccnc3)[C@H]2O)CC1`, with -0.00173%; and `Cn1c(N2CCOCC2)nc2cc(C(=O)NCC(F)(F)F)ccc21`, with 1.85%; and `Cc1ccc(CN(C(=O)NCC2CCS(=O)(=O)C2)C2CC2)o1` (centres undefined), with -144%.
Next, `Cc1nc(C)n(CC2CCCN(Cc3ccc(F)cc3C#N)C2)n1` (centres undefined): -10.8%; `CCc1csc(C2CCCN(C(=O)c3ccnc(N(C)C)c3)C2)n1` (centres undefined): -6.81%; `NC(=O)CCc1cccc(C2CCNCC2)n1`: -3.28%.
As to `CSc1ccccc1NC(=O)c1ccc(N2CCOCC2)nn1`, the cytotoxicity at 10 µM was 0.951%.
Next, `CC(C)c1cc(C(=O)N2CCN(c3ncc4c(n3)CCOC4)CC2)on1`: 1.57%; `O=C(c1ccco1)N1CCc2ncc(CN3CCOCC3)n2CC1`: -78.7%; `CCn1ncc2c1C(COCC1CC1)CN(C(=O)c1cccs1)C2` (centres undefined): -7.64%.
In the case of `Cn1ncc2ccc(C3CCCN(C(=O)Cc4cccs4)C3)nc21` (centres undefined), the cytotoxicity at 10 µM was found to be 10%.
As for `O=C1CSc2ccccc2N1Cc1noc(C2CCCO2)n1` (centres undefined), the cytotoxicity at 10 µM was found to be 8.35%.
Then `CCc1cccc(NC(=O)CCC(=O)N(C)Cc2nc(C)c[nH]2)c1`, with -1.92%.
Regarding `O=C(O)c1cn(CC2CCCN(c3cnc4ccccc4n3)C2)nn1` (centres undefined), the cytotoxicity at 10 µM amounted to 1.57%.
Next, `CCn1ncc2c1C(COC)N(C(=O)c1ccc3c(c1)OCO3)CC2` (centres undefined): 8.1%; `CCN(C)C(=O)c1ccc(N(C)Cc2cc(-c3ccncc3)no2)nc1`: -2.04%; `Cn1cc(NC(=O)N2CCCC2c2ccccn2)ccc1=O` (centres undefined): -3.83%.
For `CC(C)(C)C(O)CN1CCN(CC(=O)NC2CCOCC2)CC1` (centres undefined), the cytotoxicity at 10 µM was -8.06%.
As to `CC(NC(=O)N(C)Cc1ccncc1)c1nncn1C` (centres undefined), the cytotoxicity at 10 µM was found to be 2.57%.
Next, `COc1ccc2c(c1)c(C(=O)Nc1nnn[nH]1)cn2C`: -1.33%; `CCC1CN(CCC(=O)N(C)C)CCN1CCOC` (centres undefined): -6.34%.
For `O=C(c1ccco1)N1CCCC2(C1)CN(c1nncs1)CCO2` (centres undefined), the cytotoxicity at 10 µM is -99.3%.
In the case of `CS(=O)(=O)c1cccc2c1CCCN2C(=O)Cc1cccc(F)c1`, the cytotoxicity at 10 µM is 8.14%.
On to `N#Cc1ccccc1N1CCN(CCC(=O)N2CCOCC2)CC1`, for which the cytotoxicity at 10 µM stood at 10%.
Next, `O=C(c1cccnc1)N1C[C@H]2CC[C@@H](C1)N(Cc1ccc(F)cc1Cl)C2`: 1.17%; `CCOc1ccc2nc(CN3CCC(CNC(C)=O)C3)ccc2c1` (centres undefined): -7.23%.
Next, `Cc1cc(C(=O)N2C[C@@H]3OCCN(CCN4CCCC4)[C@@H]3C2)c(C)o1`: -74.8%; `c1ccc(CCc2n[nH]c(C3CCC3)n2)cc1`: -3.58%.
Consider `CCOc1ccc(N(CCC#N)C(=O)c2ccc(OC)nc2)cc1`, for which the cytotoxicity at 10 µM stood at 2.52%.
Next, `Nc1ncccc1CN1C[C@@H](C(=O)O)[C@H](c2cccc(F)c2)C1`: -11.1%; `Cc1cc(C(=O)N2C[C@@H]3CN(S(C)(=O)=O)CCO[C@@H]3C2)c(C)o1`: -3.49%; `COCCc1ncc(CNC2(c3ccc(Cl)cc3)CC2)cn1`: -17.3%.
As for `O=C(CCc1ccsc1)Nc1ccnn1C1CCS(=O)(=O)C1` (centres undefined), the cytotoxicity at 10 µM was found to be 9.01%.
Turning to `O=C(CNC(=O)c1ccoc1)NC(c1ccc(F)cc1)C(F)(F)F` (centres undefined), the cytotoxicity at 10 µM is -2.51%.
Then `CCC[C@@H]1CN(c2ncnc3sccc23)C[C@H]1C(=O)O`, with 1.96%; and `CC(C)CC(=O)N1CC[C@@H]2CN(Cc3cccnc3)S(=O)(=O)[C@@H]2CC1`, with -103%.
Next, `Cn1ccc(C(=O)NC2CCC23CCN(Cc2cnn(C)c2)CC3)c1` (centres undefined): -146%.
